Measurements as given in PubChem BioAssay.
Records with an inconclusive call do not appear. Activity calls are given as the source filed them.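 Rule for the calls, unless noted: active = viability increase at or above a cutoff of the median across tested compounds plus 3 SD (cut at about 8.5% in these data, passing the limit was not always enough); inconclusive = some gains above the cutoff, reason not given; inactive = the rest.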

How the values were obtained:
[1] = S. cerevisiae growth inhibition in permissive medium (OD615), pilot counter-assay for S. cerevisiae lifespan shortening project, permissive growth control (AID 705;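 active = growth inhibition above 25% in both replicates, a cutoff set 3 SD above the mean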); conditions: OD615, 24 h, at 10 µM, active compounds read high
Summary of the method: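 Material: engineered DeaD yeast; Compound: one dose 10 µM, DMSO 0.25% final; Detection: absorbance (optical density) at 615 nm; Buffer or medium: permissive raffinose/galactose medium; Timing: 24 h exposure, 30 °C.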

[2] = S. cerevisiae growth inhibition in restrictive medium, OD615, pilot screen, restrictive growth control, yeast lifespan reduction project (AID 706;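 active = growth inhibition above a set limit, 3 SD over mean compound inhibition, in both replicates, cut at about 43% in these data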;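 note: modified DeaD lifespan yeast strain shifted to restrictive glucose medium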); conditions: OD615, 48 h, at 10 µM, active compounds read high
Summary of the method: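 Buffer or medium: restrictive glucose medium (CSMM-D); test system: modified S. cerevisiae; doses: single dose of 10 µM compound final, 0.25% DMSO; schedule: 48 h compound exposure at 30 °C; detection: absorbance (optical density) measured at 615 nm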

[3] = doxorubicin toxicity protection in MRP-1 cells – H69AR cells, CellTiter-Glo, duplicate, MRP-1 activator project, pilot screen (AID 807); conditions: H69AR viability with doxorubicin, CellTiter-Glo luminescence; at 10 µM; active compounds read high;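 note: compound pretreatment 18-22 h then 72 h combined with doxorubicin; 0% = doxorubicin alone and 100% = vehicle without doxorubicin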
[4] = viability of HCT116 without oncogenic beta-catenin – human colon tumor cells, pilot screen (AID 823;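 active = cell viability at or below a set limit in both duplicate runs, the limit being the all-compound median minus 4 SD, cut at about 23% in these data, passing the limit was not always enough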;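 note: 0% = wells killed by 20 µM Hyamine and 100% = untreated DMSO cell wells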); conditions: HCT116 beta-catenin knockout viability, CellTiter-Glo, 60 h; at 10 µM; active compounds read low
[5] = viability of PTEN-null HCT116 cells – cell-based, HCT116 clonal line, CellTiter-Glo, pilot screen (AID 824;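 active = viability at or below 27.92% in each of two runs, the all-compound median minus 4 SD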;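 note: 0% = 20 µM Hyamine control and 100% = vehicle cell control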); conditions: HCT116 PTEN-deleted viability, 60 h, at 10 µM, active compounds read low
[6] = RAM pathway blockade in budding yeast – dse1pr::URA3 reporter, 5-FOA selection, pilot screen (AID 869;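 active = inhibition over a set limit, the all-compound mean plus 3 SD, in both replicate runs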;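 note: 0% = DMSO wells with no growth and 100% = 10 µM 1-NA-PP1 with full growth; RAM network block rescues cells from 5-FOA so hits raise OD615 growth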); conditions: S. cerevisiae dse1pr::URA3 5-FOA growth, OD615, 2 d; at 10 µM; active compounds read high; strain carries analog-sensitive mutant Cbk1 kinase
[7] = RAM signaling pathway blockade in yeast – S. cerevisiae, Pdr1DBD-CYC8 efflux-inhibited sensitized strain, primary screen (AID 1298;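 active = RAM network inhibition above 8.4% in each of two replicates, 3 SD over the compound average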;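 note: 0% = DMSO untreated cells without growth and 100% = 10 µM 1-NA-PP1 full growth; higher means more yeast growth rescued from 5-FOA killing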); conditions: S. cerevisiae cbk1-as DSE1-URA3 strain, 5-FOA growth OD615, 2 d; at 50 µM; active compounds read high

CN1CCN(c2cc(=O)n(-c3ccc(Cl)cc3)c(=O)[nH]2)CC1
inactive: growth inhibition [1] -1.55% | growth inhibition [2] -1.23% | viability increase [3] 0.27% | viability [4] 108% | viability [5] 102% | inhibition [6] 0.42% | RAM network inhibition [7] 2.42%

CCOc1ccc(C2N(c3ccc(F)cc3)C(=O)C3CCCN32)cc1 (configuration not stated)
inactive: growth inhibition [1] -6.9% | growth inhibition [2] -2.44% | viability increase [3] -0.91% | viability [4] 94.3% | viability [5] 91.2% | inhibition [6] 2.38% | RAM network inhibition [7] 4.43%

CCOc1ccc(NC(=O)CSc2nc3c(c(=O)n2-c2ccccc2OC)SCC3)cc1
inactive: growth inhibition [1] -4.54% | growth inhibition [2] -3.66% | viability increase [3] -2.57% | viability [4] 94.3% | viability [5] 82.5% | inhibition [6] 0.805% | RAM network inhibition [7] 1.18%

Cc1ccc(-n2nc(C)c3c2OC(N)=C(C#N)C3c2cccs2)cc1 (configuration not stated)
inactive: growth inhibition [1] -14.8% | growth inhibition [2] -26.3% | viability increase [3] -3.41% | viability [4] 90.5% | viability [5] 88.5% | inhibition [6] 1.91% | RAM network inhibition [7] 0.52%

Cc1cc(C)cc(N(CC(=O)NCC2CCCO2)S(=O)(=O)c2c(C)noc2C)c1 (configuration not stated)
inactive: growth inhibition [1] -12.5% | growth inhibition [2] -8.86% | viability increase [3] -1.25% | viability [4] 102% | viability [5] 90.5% | inhibition [6] 2.89% | RAM network inhibition [7] 1.84%

Cc1cc(N2C(=O)CC(Cc3ccccc3)C2=O)no1 (configuration not stated)
inactive: growth inhibition [1] -6.49% | growth inhibition [2] -11.5% | viability increase [3] 1.08% | viability [4] 103% | viability [5] 103% | inhibition [6] 1.55% | RAM network inhibition [7] 2.8%

CC12CCC(C(=O)Nc3ccc4c(c3)OCCO4)(OC1=O)C2(C)C (configuration not stated)
inactive: growth inhibition [1] -20.5% | growth inhibition [2] -5.64% | viability increase [3] -0.01% | viability [4] 93.7% | viability [5] 97.8% | inhibition [6] 1.28% | RAM network inhibition [7] -0.36%

Cc1ccc(NC(=O)C(C)N2CCOCC2)c(C(=O)c2ccccc2)c1 (configuration not stated)
inactive: growth inhibition [1] -11.7% | growth inhibition [2] -12.7% | viability increase [3] -1.7% | viability [4] 100% | viability [5] 99.5% | inhibition [6] 1.09% | RAM network inhibition [7] 3.04%

CNC(=O)c1ccc2snnc2c1
inactive: growth inhibition [1] -8.38% | growth inhibition [2] 5.12% | viability increase [3] -1.54% | viability [4] 107% | viability [5] 97.9% | inhibition [6] 0.52% | RAM network inhibition [7] -0.47%

COc1ccc(N2Cc3cccc(C(=O)O)c3C2=O)cc1
inactive: growth inhibition [1] -17.1% | growth inhibition [2] -1.34% | viability increase [3] -0.59% | viability [4] 104% | viability [5] 101% | inhibition [6] 1.5% | RAM network inhibition [7] 0.58%

Cc1noc(NS(=O)(=O)c2ccc(NC(=O)CSc3ncccn3)cc2)c1C
inactive: growth inhibition [1] -3.47% | growth inhibition [2] -2.18% | viability increase [3] -0.58% | viability [4] 109% | viability [5] 95.2% | inhibition [6] 0.615% | RAM network inhibition [7] 1.94%

CCOc1ccc(-n2c(Cc3cc(=O)[nH]c(=O)[nH]3)nnc2SC(C)C(=O)OC)cc1 (configuration not stated)
inactive: growth inhibition [1] -4.41% | growth inhibition [2] 2.84% | viability increase [3] 0.2% | viability [4] 101% | viability [5] 103% | inhibition [6] 0.31% | RAM network inhibition [7] 3.49%

Cc1ccc(-c2nc(CS(=O)CC(=O)NCc3ccccn3)c(C)o2)cc1 (configuration not stated)
inactive: growth inhibition [1] -5.48% | growth inhibition [2] 7.86% | viability increase [3] -1.49% | viability [4] 92.2% | viability [5] 90.7% | inhibition [6] 0.745% | RAM network inhibition [7] 1.38%

CCOC(=O)c1cnc2c(Cl)cc(Cl)cc2c1NCCOCCO
inactive: growth inhibition [1] 1.23% | growth inhibition [2] -11.6% | viability increase [3] -5.62% | viability [4] 81.8% | viability [5] 74.4% | inhibition [6] -0.09% | RAM network inhibition [7] 2.56%

COc1ccc2oc(C(=O)CCC(=O)O)c(N)c2c1
inactive: growth inhibition [1] -12.2% | growth inhibition [2] 8.27% | viability increase [3] -0.43% | viability [4] 93.3% | viability [5] 92.5% | inhibition [6] 1.98% | RAM network inhibition [7] 1.31%

CCCN(CCC)C(=O)CCS(=O)(=O)c1cccc2nsnc12
inactive: growth inhibition [1] -9.5% | growth inhibition [2] -18.6% | viability increase [3] -1.95% | viability [4] 96.3% | viability [5] 98.2% | inhibition [6] 1.15% | RAM network inhibition [7] 2.25%

Cc1ccc(O)c(N=CC2=C(O)c3ccccc3C2=O)c1
inactive: growth inhibition [1] -0.76% | growth inhibition [2] 5.53% | viability increase [3] -3.88% | viability [4] 61.6% | viability [5] 64.2% | inhibition [6] 1.85% | RAM network inhibition [7] 1.92%

O=C(CCc1nc2ccccc2[nH]1)NC1CCCCC1
inactive: growth inhibition [1] -16.3% | growth inhibition [2] -17.4% | viability increase [3] -0.01% | viability [4] 102% | viability [5] 96.9% | inhibition [6] 1.21% | RAM network inhibition [7] 1.28%

CCOC(=O)N1CCN(C(=O)CN(c2cc(Cl)ccc2OC)S(=O)(=O)c2ccccc2)CC1
inactive: growth inhibition [1] 6.4% | growth inhibition [2] -12% | viability increase [3] -2.13% | viability [4] 97.1% | viability [5] 84.1% | inhibition [6] 1.68% | RAM network inhibition [7] 2.07%

CC(=O)Nc1nnc(SCC(=O)NCCOc2ccccc2)s1
inactive: growth inhibition [1] -0.45% | growth inhibition [2] -7.88% | viability increase [3] -0.85% | viability [4] 98.9% | viability [5] 96.7% | inhibition [6] 0.52% | RAM network inhibition [7] 4.66%

CCOC(=O)COn1c(=O)c(=O)n(O)c2ccccc21
inactive: growth inhibition [1] -14.5% | growth inhibition [2] -14.8% | viability increase [3] -4.99% | viability [4] 87.2% | viability [5] 87.1% | inhibition [6] 1.54% | RAM network inhibition [7] 1.4%

CCCSc1nc2c(cnn2-c2ccc(C)c(C)c2)c(=O)[nH]1
inactive: growth inhibition [1] -8.57% | growth inhibition [2] -3.42% | viability increase [3] -1.72% | viability [4] 93.2% | viability [5] 69.9% | inhibition [6] 2.58% | RAM network inhibition [7] 4.37%

COc1ccc(S(=O)(=O)N2CCCN(S(=O)(=O)c3ccc(OC)cc3C)CC2)c(C)c1
inactive: growth inhibition [1] -12.6% | growth inhibition [2] -4.12% | viability increase [3] -6.52% | viability [4] 87.2% | viability [5] 84.7% | inhibition [6] -0.105% | RAM network inhibition [7] 3.22%

Cc1ccc(S(=O)(=O)CCc2nc3ccccc3n2CCC#N)cc1
inactive: growth inhibition [1] 4.59% | growth inhibition [2] 0.82% | viability increase [3] -7.34% | inhibition [6] 0.995% | RAM network inhibition [7] 0.01%
active: viability [4] 23.5% | viability [5] 18.7%

O=C(O)CC(CNS(=O)(=O)c1ccccc1)c1ccccc1 (configuration not stated)
inactive: growth inhibition [1] -1.83% | growth inhibition [2] 1.5% | viability increase [3] 0.76% | viability [4] 100% | viability [5] 98.6% | inhibition [6] 1.54% | RAM network inhibition [7] -0.36%

COc1ccccc1N1CCN(C(CNC(=O)C2CCCCC2)c2cccnc2)CC1 (configuration not stated)
inactive: growth inhibition [1] -3.31% | growth inhibition [2] -3.02% | viability increase [3] 1.93% | viability [4] 90.1% | viability [5] 94.4% | inhibition [6] 0.775% | RAM network inhibition [7] 3.85%

CC1CN(Cc2nc3c(c(=O)n(C)c(=O)n3C)n2Cc2cccc(Cl)c2)CC(C)O1 (configuration not stated)
inactive: growth inhibition [1] -4.24% | growth inhibition [2] -9% | viability increase [3] -2.03% | viability [4] 100% | viability [5] 90.8% | inhibition [6] 0.74% | RAM network inhibition [7] 2.81%

O=C(CSc1nnnn1-c1ccccc1)CSc1nnnn1-c1ccccc1
inactive: growth inhibition [1] -7.66% | growth inhibition [2] 1.63% | viability increase [3] -5.63% | viability [4] 92.6% | viability [5] 90.1% | inhibition [6] 2.98% | RAM network inhibition [7] 7.19%

Cc1ccc(N2CCN(c3cc(C)nc4nc(C)nn34)CC2)c(C)c1
inactive: growth inhibition [1] -17.8% | growth inhibition [2] 25.7% | viability increase [3] -2.76% | viability [4] 83.3% | viability [5] 75.8% | inhibition [6] -0.325% | RAM network inhibition [7] 2.52%

Cc1cc(C)n2nc(S(=O)(=O)N(CC(C)C)CC(C)C)nc2n1
inactive: growth inhibition [1] 3.3% | growth inhibition [2] 3.41% | viability increase [3] -1.13% | viability [4] 104% | viability [5] 94.2% | inhibition [6] 1.08% | RAM network inhibition [7] 0.22%

CCOC(=O)Nc1ccc2ncn(C)c(=O)c2c1
inactive: growth inhibition [1] -16.6% | growth inhibition [2] -8.55% | viability increase [3] -5.77% | viability [4] 101% | viability [5] 94.8% | inhibition [6] -0.055% | RAM network inhibition [7] 1.08%

COC(=O)c1ccc(COc2ccc3c(C)c(C)c(=O)oc3c2)o1
inactive: growth inhibition [1] -4.33% | growth inhibition [2] -4.88% | viability increase [3] -0.68% | viability [4] 101% | viability [5] 105% | inhibition [6] 1.5% | RAM network inhibition [7] 5.89%

Brc1ccc(-c2noc(CCc3ccccc3)n2)o1
inactive: growth inhibition [1] -9.63% | growth inhibition [2] 2.66% | viability increase [3] 1.58% | viability [4] 102% | viability [5] 96.9% | inhibition [6] 3.12% | RAM network inhibition [7] 0.73%

O=C(CCCCn1c(=O)[nH]c2ccccc2c1=O)NCCc1c[nH]c2ccccc12
inactive: growth inhibition [1] -16.7% | growth inhibition [2] -25.8% | viability increase [3] -4.05% | viability [4] 93.5% | viability [5] 93.7% | inhibition [6] 0.945% | RAM network inhibition [7] 4.06%

C=CCOc1ccc(C2c3c(oc4ccccc4c3=O)C(=O)N2c2ccccn2)cc1OCC (configuration not stated)
inactive: growth inhibition [1] -13.9% | growth inhibition [2] -10.5% | viability increase [3] -5.39% | viability [4] 77.9% | viability [5] 74.6% | inhibition [6] 2.57% | RAM network inhibition [7] 6.03%

COc1ccc(C(=O)N2CCC(C(=O)Nc3cccc(C)c3)CC2)cc1OC
inactive: growth inhibition [1] -0.875% | growth inhibition [2] -15.3% | viability increase [3] -2.37% | viability [4] 106% | viability [5] 96.7% | inhibition [6] 0.29% | RAM network inhibition [7] 2.75%
